STAT3 act: increases IL-6 driven STAT3 reporter signal. U3A cells, IL-6 STAT3-luciferase reporter, luminescence; 100% = signal with IL-6 EC80 alone. activation (% of control), % at 5.6 µM. actives 0.91% (n = 190,000);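 active means activation above the screen-wide mean of compound activation plus 3 SD, cut at about 130% in these data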
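Material: STAT3-luciferase reporter U3A cells; Probe or stimulus: IL-6 (33 ng/mL); Incubation: compound pre-incubation 1 h before IL-6, then 6 h stimulation at 37 °C; Technique: luminescence from STAT3-driven luciferase reporter; Evaluation: % activation versus median of IL-6-stimulated wells; Controls: IL-6-only high control.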
STAT3 inh: inhibitors of IL-6 induced STAT3 signaling | U3A cells, IL-6 STAT3-luciferase reporter, luminescence; host cell line lacks STAT1 | inhibition, % at 5.5 µM | actives 0.89% (n = 190,000) | AID 862;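 active means inhibition above the mean inhibition across all screened compounds plus 3 SD, cut at about 44% in these data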
APP 5'UTR act: activates APP 5'UTR luciferase reporter; SH-SY5Y APP 5'UTR luciferase reporter, luminescence; zero percent = DMSO vehicle wells; activation, % at 2 µM; actives 1% (n = 190,000); AID 1276;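 active means activation above a set limit, based on mean plus 3 SD of controls, cut at about 140% in these data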
STAT1 inh: inhibitors of IFN-gamma induced STAT1 signaling; actives 0.35% (n = 200,000); NIH 3T3 STAT1-luciferase reporter, luminescence; inhibition, % at 5.5 µM;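 active means inhibition above a set limit, the mean inhibition across all tested compounds plus 3 SD, cut at about 34% in these data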
NF-kB expr up: raises NF-kB expression in human neuronal cells | NF-kB reporter expression; active compounds read high | fold change at 12.5 µM | actives 1.6% (n = 190,000) | AID 1239; in the data active means fold change above about 3.3
STAT1 act: increases IFN-gamma driven STAT1 reporter signal; NIH 3T3 STAT1-luciferase reporter, luminescence; 100% = IFN-gamma alone, no compound; AID 932; activation (% of control), % at 5.5 µM; actives 2.6% (n = 200,000);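 active means activation above the screen-wide mean activation plus 3 SD, cut at about 130% in these data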
Each line names hits and unclear results; the compound was inactive in the other large screens. A selection: hits, their analogues and other compounds. The true share with any hit is near 5.1%.

COc1ccc(N2C(N)=NC(N)=NC2(C)C)cc1	NF-kB expr up 3.92
CCN=C1NN=C(c2cc(C)n(CCc3ccccc3)c2C)CS1	none
COc1ccc(NC(=O)CC2SC3=NCCN3C2=O)cc1 (configuration not stated)	none
CCCNc1ncnc2c1cnn2-c1ccc(OC)cc1	APP 5'UTR act 192.9, NF-kB expr up 5.88, STAT1 act 156.3
CCOc1ccc2nc(NC(=O)COC)sc2c1	APP 5'UTR act 140, NF-kB expr up 4.9, STAT1 act 138
c1ccc2c(c1)oc1c(NCC3CCCO3)ncnc12 (configuration not stated)	none
CCC1=NN2C(=N)/C(=C\c3ccc(OCc4cc(=O)n5nc(CC)sc5n4)c(OC)c3)C(=O)N=C2S1	none
O=C(OCc1nnc(-c2ccc(Cl)cc2)o1)C12CC3CC(CC(O)(C3)C1)C2	STAT1 act 137.6
Oc1ccc(Cl)cc1-c1cc(-c2ccccc2Cl)[nH]n1	none
CCCC1CCc2c(sc(N)c2C(N)=O)C1 (configuration not stated)	none
CCOC(=O)C(C)Sc1ncnc2c1nnn2-c1ccc(F)cc1 (configuration not stated)	STAT1 act 132
Cc1nn(-c2ccccc2)c(N)c1N=Nc1cccnc1	STAT1 act 133
O=C(Nc1nccs1)c1cc2c(s1)CCCCC2	STAT3 inh 95, STAT1 inh 70
COCC(C)n1c(C)cc(C(=O)CSc2nc3ccccc3c(=O)[nH]2)c1C (configuration not stated)	none
O=Cc1ccc(-c2nc3ccccc3s2)o1	APP 5'UTR act 143, STAT1 act 130
O=C1CC(/C=C/c2ccccn2)=Nc2ccccc2N1	none
CS(=O)(=O)N(CC(=O)NCc1ccncc1)C1CCCCC1	none
C=CCn1c(=O)/c(=C/c2ccc(F)cc2)s/c1=C(\C#N)c1nnc2n1CCCCC2	none
CCc1nnc(NC(=O)Nc2ccccc2OC)s1	none
CC(=O)c1ccc(NC(=O)c2noc3c2CCC3)cc1	STAT3 inh 66, APP 5'UTR act 138, STAT1 inh 53, NF-kB expr up 4.8
Cc1sc(NC(=O)c2ccc(Br)s2)c(C(N)=O)c1C	STAT3 act 185.2, NF-kB expr up 5.2, STAT1 act 145.5
CCC(=O)Nc1cccc(-c2nnc(SCC(=O)NCc3ccco3)n2C)c1	none
Cc1ccc(C(=O)Nc2cccnc2)cc1S(=O)(=O)N1CCOCC1	none
O=c1[nH]n(Cc2ccccc2)c(=O)c2ccccc12	NF-kB expr up 4.9
COc1ccc(/C=C(\C#N)C(=O)OCC(=O)NC(C)c2ccccc2)cc1 (configuration not stated)	none
CC(C)(C)C1CCc2onc(C(=O)NC3CCCC3)c2C1 (configuration not stated)	none
COc1ccc2nc(NC(=O)CSc3nnnn3C)sc2c1	STAT1 act 142
O=C(N/N=C\c1ccccn1)c1ccccc1O	none
COC(=O)C1CSC(C(=O)OC)N1C(=O)CN1CC(C)OC(C)C1 (configuration not stated)	none
CC(=O)Nc1ccc(OS(=O)(=O)c2ccc([N+](=O)[O-])cc2)cc1	none
O=C(Nc1ccc2nc3n(c(=O)c2c1)CCCCC3)c1ccccn1	STAT1 act 145
Cc1ccn2cc(-c3cccc(NC(=O)C(C)C)c3)nc2c1	STAT1 act 131.7
COCc1nc2sc3c(c2c(=O)[nH]1)CCCC3	none
O=C(CNC(=O)c1ccccc1Cl)N/N=C/C=C/c1ccccc1	none
N/C(=N\OC(=O)/C=C/c1ccccc1)c1cccnc1	none
O=C1NC(c2ccccn2)Nc2sc3c(c21)CCC3 (configuration not stated)	NF-kB expr up 5.04
Cc1cccnc1Nc1nc(-c2ccc(O)cc2O)cs1	NF-kB expr up 3.9
Cn1cccc1C(=O)OCC(=O)NC(=O)NC1CCCCC1	none
CC(=O)Nc1ccc(OCC(=O)NC(C)c2ccc(F)cc2)cc1 (configuration not stated)	none
CCNC(=S)N/N=C/c1cc(C)n(-c2ccc(Cl)cc2)c1C	STAT1 act 144
Cc1cc(NC(=O)c2ccc(C)s2)n(-c2ccccc2)n1	none
O=C(O)CC1NC(=O)N(C2CCCCC2)C1=O (configuration not stated)	none
Cc1ccc(N=Nc2[nH]c3ccccc3c2O)cc1	STAT3 act 170.9, STAT1 act 129.5
C=C(C)COc1ccc2c3c(c(=O)oc2c1OCC(=C)C)CCC3	NF-kB expr up 3.52
Cc1ccc(-c2cnn(-c3cccc(C(F)(F)F)c3)c2N)cc1	STAT1 act 138
O=C(/C=C/c1ccco1)NC1=NCCS1	STAT1 act 144.9
CCOc1ccc(-c2nnn(CC(=O)N3CCCC(C)C3)n2)cc1 (configuration not stated)	none
COc1ccc(C(=O)N/C(=C/c2cccs2)c2nc3ccccc3[nH]2)cc1OC	none
O=C(Nc1ccc2c(c1)OCCO2)c1ccc2ccccc2n1	APP 5'UTR act 220, NF-kB expr up 9.2, STAT1 act 137
COc1ccc(C(=O)/C=C/c2ccc(O)cc2)c(O)c1CC=C(C)C	NF-kB expr up 5
O=C(NCCc1nnc2ccc(NCc3ccc(F)cc3)nn12)c1ccccc1	none
Oc1csc(Cc2nc(-c3ccc4ccccc4c3)cs2)n1	STAT3 act 163.3, STAT1 act 128.9
CC(C)n1nnnc1SCC(=O)c1ccc2c(c1)OCCO2	APP 5'UTR act 155.5
c1ccc(COc2ccc(OCCOCCn3cncn3)cc2)cc1	APP 5'UTR act 154.1, NF-kB expr up 3.62
CCOC(=O)C1(CCc2ccccc2)CCN(C(=O)c2cnc(C)cn2)CC1	none
Nc1ccccc1SCc1cn2cccnc2n1	none
CC(=O)NCCNC(=O)c1ccc(CSc2ccc(Cl)cc2)cc1	APP 5'UTR act 147, STAT1 act 142
Cc1cc(C)c(C(=O)CSc2nc3ccccc3c(=O)[nH]2)cc1C	none
CN1C(=O)SC(Nc2ccccc2)C1=O (configuration not stated)	none
c1ccc2[nH]c(-c3ccncc3)nc2c1	none
COC(=O)c1cccc(NC(=S)N2CCN(c3ccccc3F)CC2)c1	none
O=C(c1ccco1)[C@@H]1[C@@H]2C(=O)N(c3ccc(F)cc3)C(=O)[C@@H]2C2c3ccccc3C=CN21 (some centres not stated)	STAT3 act 134
Cc1cccn2cc(CSc3ccccc3N)nc12	STAT1 act 139
CC(=O)OCC(=O)[C@@]12OC3(CCCC3)O[C@@H]1C[C@H]1[C@@H]3CCC4=CC(=O)C=C[C@]4(C)[C@@]3(F)[C@@H](O)C[C@@]12C	STAT1 act 129
Cc1cccc(NC(=O)c2cc(-c3ccccn3)nc3ccccc23)c1C	none
CS(=O)(=O)N1CCc2cc(-c3csc(NC(=O)C(c4ccccc4)c4ccccc4)n3)ccc21	none
O=C(Nc1ccc2c(c1)OCCO2)NC1CCCCC1	APP 5'UTR act 138, NF-kB expr up 5.2, STAT1 act 129
Cc1ccc(N(C(=O)c2snc(C(N)=O)c2N)C(C(=O)NCCC(C)C)c2ccco2)cc1 (configuration not stated)	none
O=C(CCN1CCCCC1)NCC1OCCc2ccccc21 (configuration not stated)	none
COCn1c(-c2ccc(OC)c(OC)c2)nc2ccccc21	STAT1 act 132
N/C(=N\OC(=O)c1ccc(Cl)cc1Cl)c1ccccc1	APP 5'UTR act 174
COc1ccc(-c2nnc(SC(C)C(=O)NNC(=O)c3ccc(C)cc3)o2)cc1 (configuration not stated)	none
CC(=O)c1cnc(Nc2ccc(C)cc2)s1	STAT1 act 137
